# Measurements reported in PMC4674360 (Molecular cancer therapeutics, 2015).
# “Also recorded” adds a separate entry of the source. Like-named read-outs stand apart in the source and are kept apart here.
# Tests used:
# GL261 tumors = details: cited from earlier work
# [1] = 26 (veliparib); ref 48 (E7016); cited from earlier work
# GBM22 = details: cited from earlier work
# GBM12 flank xenografts = assay: GBM12 flank xenograft tumor regrowth delay; type: in vivo, mice; details: TMZ 50 mg/kg days 1-5, rucaparib 1 mg/kg days 1-5, three 28 day cycles, placebo 32 days
# [2] = system: GBM12 orthotopic xenografts; assay: GBM12 orthotopic xenograft survival; type: in vivo, mice; details: TMZ 50 mg/kg, rucaparib 1 mg/kg days 1-5 every 28 days × 3 cycles, placebo 16 days, p = 0.88
# PDGF-driven glioma = details: higher drug delivery into brain in knockout mice; cited from earlier work
# [3] = target: T1, murine Breast Cancer Resistance Protein (BCRP1) (Mus musculus, UniProt Q7TMS5); assay: In vitro intracellular accumulation in BCRP1-overexpressing MDCKII cells; type: in vitro ADME; details: rucaparib 2 −M, prazosin 0.39 nM, 60 minutes at 37°C, mean ± SD, n = 5-6
# T1 sequence (Q7TMS5 1-657): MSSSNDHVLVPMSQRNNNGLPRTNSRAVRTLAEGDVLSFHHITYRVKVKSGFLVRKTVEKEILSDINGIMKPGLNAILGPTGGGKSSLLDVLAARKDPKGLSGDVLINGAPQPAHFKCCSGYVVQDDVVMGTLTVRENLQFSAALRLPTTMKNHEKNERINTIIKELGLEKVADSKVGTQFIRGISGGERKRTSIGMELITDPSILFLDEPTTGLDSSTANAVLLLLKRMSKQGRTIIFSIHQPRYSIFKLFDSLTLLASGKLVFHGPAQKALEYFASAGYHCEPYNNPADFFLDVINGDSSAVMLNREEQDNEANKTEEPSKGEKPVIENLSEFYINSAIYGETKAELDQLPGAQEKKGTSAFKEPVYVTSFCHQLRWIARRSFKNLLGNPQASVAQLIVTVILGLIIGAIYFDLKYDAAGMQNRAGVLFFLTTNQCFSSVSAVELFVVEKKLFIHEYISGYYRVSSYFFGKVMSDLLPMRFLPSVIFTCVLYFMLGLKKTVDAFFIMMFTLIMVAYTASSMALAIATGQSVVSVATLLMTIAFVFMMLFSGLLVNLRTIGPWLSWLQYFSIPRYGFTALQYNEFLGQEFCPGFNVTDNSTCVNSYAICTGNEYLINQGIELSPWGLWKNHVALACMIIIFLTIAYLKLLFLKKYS
# Method in brief: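 MDCKII cells (vector control or murine Bcrp1-transfected) were seeded at 2 x 10^5/well and grown to 80% confluence. After washing in serum-free buffer, cells were preincubated 30 min ± 0.2 µM Ko143. They were then exposed to 2 µM test compound or 0.39 nM prazosin (substrate control) for 60 min at 37°C. Uptake was stopped with cold PBS and cells lysed in 1% Triton X-100. Intracellular drug was measured by LC-MS/MS and normalised to BCA protein; mean ± SD, n = 5-6.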
# [4] = Tolerability of chronic rucaparib with TMZ; type: in vivo, mice; details: IP, with 50 mg/kg PO TMZ
# [5] = MALDI mass spectrometric imaging of drug distribution; type: in vivo, mice; details: thirty minutes after single 10 mg/kg IP dose
# Method in brief: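 Tumour-bearing mice got one 10 mg/kg IP dose and were euthanised 30 min later. Brain, liver and tumour were snap-frozen; 12 µm cryosections went onto ITO slides, with sister sections for H&E. DHB matrix was sprayed on (160 mg/mL in methanol/0.2% TFA 70:30). Imaging used a 12 T FT-ICR MS, positive ion mode, m/z 100-2500, 250 shots per spot, 80 µm pixels (brain, liver) and 100 µm (flank tumour).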
# [6] = type: in vivo, mice; details: for half-life: mouse, 1 mg/kg
# Method in brief: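 Mice with orthotopic GBM12 xenografts got a single 1 mg/kg intraperitoneal dose. Plasma, liver and brain (tumour-injected and contralateral hemispheres) were collected and flash-frozen at 0, 60, 120, 360 and 1440 min after dosing. Drug levels were measured by LC-MS; values are the mean of 2 or 3 mice per time point.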
# [7] = Steady-state brain distribution in wild-type and Mdr1a/b-/-Bcrp1-/- mice; type: in vivo, FVB mice
# Method in brief: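 FVB wild-type and Mdr1a/b-/-Bcrp1-/- mice received the test compound for 48 h by intraperitoneal osmotic minipump at 5 µg/hr (pump stock 5 mg/mL in DMSO). Plasma and whole brain were flash-frozen. Brain was homogenised in 5% BSA, samples spiked with dasatinib internal standard and extracted in ethyl acetate, then assayed by positive-mode LC-MS/MS. Brain-to-plasma ratio reported as mean ± SD, n=4.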
# [8] = system: GBM14, GBM43, GBM59 intracranial xenografts; assay: Other orthotopic primary GBM xenograft lines, survival; type: in vivo, mice; details: three other primary GBM xenograft lines
# Method in brief: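 Patient-derived GBM lines were kept by serial passage in mice and implanted intracranially. Mice with established tumours were randomised, 10 per group, to four arms: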
# PARP = PARP enzymatic activity in tissue homogenates after a single dose; type: in vivo, mice
# [9] = 60 minutes, single 1 mg/kg dose
smiles,measurement,setting,value
"Cc1ccc2c(=O)c3cccc(CC(=O)O)c3oc2c1C [DMXAA, 5,6-dimethylxanthenone-4-acetic acid]",effect on survival with intracranial GL261 tumors,GL261 tumors; intracranial,no survival extension
same,effect on subcutaneous GL261 tumors,GL261 tumors; subcutaneous,significantly delayed tumor growth
O=c1[nH]nc2c3c(cccc13)Oc1ccc(CN3CCC(O)CC3)cc1-2 [E7016],blood brain barrier penetration,[1],significantly penetrate the blood brain barrier
C=CCn1c(=O)c2cnc(Nc3ccc(N4CCN(C)CC4)cc3)nc2n1-c1cccc(C(C)(C)O)n1 [MK-1775],"sensitizing effect combined with temozolomide, flank models",GBM22; flank models,significant sensitizing effects
same,"sensitizing effect combined with temozolomide, GBM22",GBM22; orthotopic GBM22 (contrasted with flank),no sensitizing effect
"Cn1nnc2c(C(N)=O)ncn2c1=O [TMZ, temozolomide]",Median time for tumor to exceed a 1000 mm^3 size endpoint,GBM12 flank xenografts,86 days
same,median survival,[2],68 days
Cc1nc(Nc2ncc(C(=O)Nc3c(C)cccc3Cl)s2)cc(N2CCN(CCO)CC2)n1 [dasatinib],survival of tumor-bearing Mdr1a/b-/-Bcrp1-/- knockout mice compared to wild-type mice,PDGF-driven glioma,significant improvement in survival
COc1cc2nc(N3CCN(C(=O)c4ccco4)CC3)nc(N)c2cc1OC [prazosin],intracellular accumulation in BCRP1-overexpressing cells,[3],16.8±1.4 % of control
CNCc1ccc(-c2[nH]c3cc(F)cc4c3c2CCNC4=O)cc1 [rucaparib],highest dose tolerated for chronic administration,[4],1 mg/kg
same,rucaparib distribution in flank tumors by MALDI-MSI,"[5]; GBM12 flank, n=2",homogeneous and high-level accumulation
same,rucaparib distribution in orthotopic tumors by MALDI-MSI,"[5]; GBM12 orthotopic, n=3",no appreciable rucaparib signal
same,rucaparib distribution in normal brain by MALDI-MSI,"[5]; adjacent normal brain, 10 mg/kg",no appreciable rucaparib signal; also recorded: below the limit of detection
same,concentration in contralateral brain hemisphere,[6]; [9],0.08 −M
same,concentration in liver,[6]; [9],11.05 −M
same,concentration in tumor-injected hemisphere,[6]; [9],0.35 −M
same,concentration in tumor-injected hemisphere,"[6]; 6 hours, single 1 mg/kg dose",0.23 −M
same,levels in normal brain,"[6]; by 360 minutes after injection, single 1 mg/kg dose",undetectable
same,half-life,"[6]; plasma, ip",1.5 h
same,half-life,"[6]; tumor-injected brain hemisphere, intraperitoneal",13 h
same,maximum plasma concentration relative to Cmax in humans (times lower),[6]; single 1 mg/kg dose in mice versus human Cmax of ref 12,about four-five
same,Kp at 48 h,"[7]; FVB, mouse, brain, ip, 5 µg/hr, brain to plasma ratio at steady state, Mdr1a/1b-/-;Bcrp1-/- (TKO) mice, 48-hour intraperitoneal infusion at 5 −g/hr, mean ± SD, n=4",1.61 ± 0.25
same,increase in the brain-to-plasma ratio in knockout versus wild-type mice,[7]; Mdr1a/b-/-Bcrp1-/- knockout mice,~20 fold
same,intracellular accumulation in BCRP1-overexpressing cells,[3],14.5±5.2 % of control
same,potentiation of TMZ by rucaparib,[8],did not potentiate TMZ
same,PARP activity in normal brain (contralateral hemisphere),PARP; by 360 minutes after injection,recovered to baseline
same,PARP activity in liver,PARP; reduced for several hours after single 1 mg/kg dose,5 % of baseline
same,PARP activity in tumor-injected hemisphere,"PARP; remained suppressed at this level for 24 hours, single 1 mg/kg dose",50 % of baseline
C[C@]1(c2nc3c(C(N)=O)cccc3[nH]2)CCCN1 [veliparib],blood brain barrier penetration,[1],significantly penetrate the blood brain barrier
